Measurements published in ChEMBL document CHEMBL1177650, “Synthesis, structural elucidation and in vitro antiparasitic activity against Trypanosoma cruzi and Leishmania chagasi parasites of novel tetrahydro-1-benzazepine derivatives” (Bioorg Med Chem, 2010).

How the values were obtained:
[1] = Cytotoxicity against african green monkey Vero cells after 72 hrs by MTT assay; type: cell-based; conditions: chlorocebus sabaeus
Procedure, shortened: (§1)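 Vero or transformed THP-1 cells incubated with compound (0.3–300 μM) 72 h at 37 °C, 5% CO2; untreated controls. MTT read-out, formazan OD at 580 nm; % cytotoxicity = 100 × (OD control − OD treated)/OD control. CC50/CC90 by sigmoidal regression; triplicates, repeated twice. DMSO stocks 100× concentrated, diluted in medium.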

Trypanosoma cruzi [2] = assay: Antitrypanosomal activity against Trypanosoma cruzi 320I01 epimastigotes after 72 hrs by haemocytometry; type: functional, organism-based; conditions: 320I01, 72 h
Procedure, shortened: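 Late-phase T. cruzi epimastigotes cultured in LIT medium with hiFCS at 28 °C; threefold serial dilutions (0.3–100 μM) for 72 h at 28 °C, untreated controls. Parasites counted in a haemocytometer; IC50/IC90 by sigmoidal regression; each concentration in triplicate, two experiments.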

[3] = Selectivity index, CC50 for african green monkey Vero cells to IC50 for Trypanosoma cruzi 320I01 epimastigote; type: functional
Procedure, shortened: (§2)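 Selectivity index computed as CC50 in Vero cells divided by IC50 against the T. cruzi stage named in the line.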

Trypanosoma cruzi [4] = assay: Antitrypanosomal activity against Trypanosoma cruzi 320I01 amastigotes infected in african green monkey Vero cells after 5 days by Giemsa staining; type: functional, organism-based; conditions: 320I01, Vero, 120 h
Procedure, shortened: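 Vero cells (RPMI, 5% hiSBF, 37 °C, 5% CO2) infected 24 h with tissue-derived T. cruzi trypomastigotes at parasite:cell 10:1. Compound dilutions (top 100 μM) applied 5 days at 37 °C, 5% CO2, medium changed once at day 3. Infected cells scored per 300 cells on methanol-fixed Giemsa preparations; IC50/IC90 by sigmoidal regression; triplicates, two experiments.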

[5] = Selectivity index, CC50 for african green monkey Vero cells to IC50 for Trypanosoma cruzi 320I01 amastigotes; type: functional; procedure, shortened: as §2
Leishmania chagasi [6] = assay: Antileishmanial activity against Leishmania chagasi MHOM/BR/74/PP75 promastigotes after 72 hrs by haemocytometry; type: functional, organism-based; conditions: MHOM/BR/74/PP75, 72 h
Procedure, shortened: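 Late-phase L. chagasi promastigotes, grown at 28 °C in RPMI 1640 with hemin, HEPES and 10% hiSBF, exposed to threefold serial dilutions (0.3–100 μM) for 72 h at 28 °C; untreated controls. Growth inhibition from haemocytometer counts; IC50/IC90 by sigmoidal regression; triplicates, repeated twice.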

[7] = Cytotoxicity against human THP1 cells after 72 hrs by MTT assay; type: cell-based; conditions: THP-1 cells; procedure, shortened: as §1
[8] = Selectivity index, CC50 for human THP1 cells to IC50 for Leishmania chagasi MHOM/BR/74/PP75 promastigotes; type: functional, THP-1
Procedure, shortened: (§3)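 Selectivity index computed as CC50 in THP-1 cells divided by IC50 against the L. chagasi stage named in the line.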

Leishmania chagasi [9] = assay: Antileishmanial activity against Leishmania chagasi MHOM/BR/74/PP75 amastigotes infected in human THP1 cells after 5 days by Giemsa staining; type: functional, organism-based; conditions: MHOM/BR/74/PP75, THP-1, 120 h
Procedure, shortened: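 THP-1 cells (RPMI, 5% hiSBF, 37 °C, 5% CO2) transformed, then infected 24 h with late-phase L. chagasi promastigotes at parasite:cell 10:1. Treated with compound dilutions (top 100 μM) 5 days at 37 °C, 5% CO2, medium changed once after 3 days. Infected cells counted per 300 cells on methanol-fixed Giemsa slides; IC50/IC90 by sigmoidal regression; triplicates, repeated twice.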

[10] = Selectivity index, CC50 for human THP1 cells to IC50 for Leishmania chagasi MHOM/BR/74/PP75 amastigotes; type: functional, THP-1; procedure, shortened: as §3

| IC50 (Trypanosoma cruzi [2]) [µM] | IC90 (Trypanosoma cruzi [2]) [µM] | IC50 (Trypanosoma cruzi [4]) [µM] | IC90 (Trypanosoma cruzi [4]) [µM] | IC50 (Leishmania chagasi [6]) [µM] | IC90 (Leishmania chagasi [6]) [µM] | IC50 (Leishmania chagasi [9]) [µM] | IC90 (Leishmania chagasi [9]) [µM] | SMILES | CC50 at 72 h [1] [µM] | CC90 at 72 h [1] [µM] | Selectivity Index [3] | Selectivity Index [5] | CC50 at 72 h [7] [µM] | CC90 at 72 h [7] [µM] | Selectivity Index [8] | Selectivity Index [10] |
| --- | --- | --- | --- | --- | --- | --- | --- | --- | --- | --- | --- | --- | --- | --- | --- | --- |
| 19.6 | > 100 | > 100 | > 100 | 41.2 | 47 | > 100 | > 100 | O[C@@H]1Cc2ccccc2N[C@H](c2cccc(Cl)c2)C1 (relative stereo) | 295 | > 300 | 15.05 | >3 | 167 | > 300 | 4.04 | >1 |
| 15.7 | 57.4 | 97.8 | 99.4 | 45 | > 100 | 97.7 | > 100 | O[C@@H]1Cc2cc(Br)ccc2N[C@H](c2ccccc2)C1 (relative stereo) | 42.1 | > 300 | 2.68 | 0.43 | 185 | > 300 | 4.1 | >1 |
| 18.9 | 38.1 | > 100 | > 100 | 23.8 | 67.3 | > 100 | > 100 | Fc1ccccc1[C@@H]1C[C@@H]2Cc3cc(Cl)ccc3N1O2 (relative stereo) | 123 | > 300 | 6.51 | >1 | > 300 | > 300 | >12 | >3 |
| > 100 | > 100 | > 100 | > 100 | > 100 | > 100 | > 100 | > 100 | Clc1cccc(Cl)c1[C@@H]1C[C@@H]2Cc3ccccc3N1O2 (relative stereo) | > 300 | > 300 | >3 | >3 | > 300 | > 300 | >3 | >3 |
| 17.7 | > 100 | > 100 | > 100 | > 100 | > 100 | > 100 | > 100 | Fc1cccc(Cl)c1[C@@H]1C[C@@H]2Cc3ccccc3N1O2 (relative stereo) | > 300 | > 300 | >17 | >3 | > 300 | > 300 | >3 | >3 |
| 49.6 | > 100 | > 100 | > 100 | 22.1 | 90.6 | > 100 | > 100 | O[C@@H]1Cc2cc(Cl)ccc2N[C@H](c2ccccc2)C1 (relative stereo) | 191 | > 300 | 3.85 | >2 | 188 | > 300 | 8.5 | >1 |
| 12.4 | > 100 | > 100 | > 100 | > 100 | > 100 | > 100 | > 100 | O[C@@H]1Cc2cc(F)ccc2N[C@H](c2ccccc2)C1 (relative stereo) | > 300 | > 300 | >24 | >3 | > 300 | > 300 | >3 | >3 |
| > 100 | > 100 | > 98.2 | > 98.2 | 71 | > 100 | > 98.2 | > 98.2 | Clc1ccc2c(c1)C[C@H]1C[C@@H](c3c(Cl)cccc3Cl)N2O1 (relative stereo) | 57 | > 295 | >0.56 | >0.58 | > 295 | > 295 | 4.15 | >3 |
| 48.1 | > 100 | > 100 | > 100 | > 100 | > 100 | > 100 | > 100 | Fc1cccc(Cl)c1[C@@H]1C[C@@H]2Cc3cc(Cl)ccc3N1O2 (relative stereo) | > 300 | > 300 | >6 | >3 | > 300 | > 300 | >3 | >3 |
| 31.8 | > 100 | > 100 | > 100 | > 100 | > 100 | > 100 | > 100 | O[C@@H]1Cc2ccccc2N[C@H](c2ccccc2)C1 (relative stereo) | > 300 | > 300 | >9 | >3 | > 300 | > 300 | >3 | >3 |
| 26.6 | 60.4 | > 100 | > 100 | 35.5 | 43.2 | > 100 | > 100 | O[C@@H]1Cc2cc(OC(F)(F)F)ccc2N[C@H](c2ccccc2)C1 (relative stereo) | 124 | 263 | 4.64 | >1 | 104 | > 300 | 2.92 | >1 |
| 15.6 | 54.9 | 98 | > 100 | > 100 | > 100 | > 100 | > 100 | Cc1cccc([C@@H]2C[C@H](O)Cc3ccccc3N2)c1 (relative stereo) | > 300 | > 300 | >19 | >3 | 176 | > 300 | >1 | >1 |
| 65.4 | > 100 | 41.8 | > 100 | 67.9 | > 100 | > 100 | > 100 | O[C@@H]1Cc2ccccc2N[C@H](c2ccc(Cl)cc2)C1 (relative stereo) | > 300 | > 300 | >4 | >7 | 114 | > 300 | 1.68 | >1 |
| 26.4 | 57.6 | > 100 | > 100 | > 100 | > 100 | > 100 | > 100 | O[C@@H]1Cc2ccccc2N[C@H](c2ccc(F)cc2)C1 (relative stereo) | > 300 | > 300 | >11 | >3 | > 300 | > 300 | >3 | >3 |
| 30.1 | 70.2 | > 100 | > 100 | 97.1 | > 100 | > 100 | > 100 | COc1cccc([C@@H]2C[C@H](O)Cc3ccccc3N2)c1 (relative stereo) | > 300 | > 300 | >10 | >3 | > 300 | > 300 | >3 | >3 |
